# Results pooled from the literature.
# SIRT6: NAD-dependent protein deacylase sirtuin-6 (SIRT6, Homo sapiens, UniProt Q8N6T7)
# BRD7: Bromodomain-containing protein 7 (BRD7, Homo sapiens, UniProt Q9NPI1)
# VRK1: Serine/threonine-protein kinase VRK1 (VRK1, Homo sapiens, UniProt Q99986)
Structure (SMILES),target,test,setting,measurement,value
COc1cccc(CONC(=O)c2ccc(C(N)=O)cc2)c1,SIRT6,"enzyme activity, inhibitor, fluorescence",100 µM,inhibition,75.4%
CCCOc1ccc(OC)c(F)c1C(=O)c1ccc(C(=O)N[C@@H]2CNC[C@H]2NC(=O)c2ccc3[nH]ncc3c2)cc1,"Angiopoietin-1 receptor (TEK, Homo sapiens, UniProt Q02763, Y897S)","enzyme activity, inhibitor",10 µM,remaining activity,47%
Cc1cccc(Sc2ccc(CONC(=O)c3ccc(C(N)=O)cc3)cc2C(F)(F)F)c1,SIRT6,"enzyme activity, inhibitor, fluorescence",100 µM,inhibition,100%
Nc1ncnc2occ(-c3ccc(NC(=O)Nc4cc(C(F)(F)F)ccc4F)cc3)c12,"Serine/threonine-protein kinase TNNI3K (TNNI3K, Homo sapiens, UniProt Q59H18)",cell-free assay,20 µM,remaining signal,1.5%
Nc1nonc1-n1cc(C(=O)N/N=C/c2ccc([N+](=O)[O-])cc2)nn1,SIRT6,"enzyme activity, inhibitor, fluorescence",100 µM,remaining activity,24.8%
NC(=O)c1ccc(C(=O)NOCc2cc(Cl)cc(Cl)c2)cc1,SIRT6,"enzyme activity, inhibitor, fluorescence",100 µM,inhibition,88.2%
Cc1cnc(NC2CCOCC2)nc1-n1cnc(C(=O)NC(CN)c2cc(F)cc(Cl)c2)c1 (stereo not shown),"Angiopoietin-1 receptor (TEK, Homo sapiens, UniProt Q02763, R849W)","enzyme activity, inhibitor, radiometric",1 µM,remaining activity,100%
NC(=O)c1ccc(C(=O)NOCc2ccc(Sc3ccc(N)cc3)c(C(F)(F)F)c2)cc1,SIRT6,"enzyme activity, inhibitor, fluorescence",100 µM,inhibition,97.3%
CC/C(=N\NC(=O)NCc1cccc(O)c1)c1ccc(O)c(C)c1O,"ALK tyrosine kinase receptor (ALK, Homo sapiens, UniProt Q9UM73)","enzyme activity, inhibitor",0.1 µM,inhibition,1%
NC(=O)c1ccc(C(=O)NOCc2ccc(C(=O)c3ccccc3)cc2)cc1,SIRT6,"enzyme activity, inhibitor, fluorescence",100 µM,inhibition,86%
Nc1nonc1-n1cc(C(=O)N/N=C/c2ccc(C(F)(F)F)cc2C(F)(F)F)nn1,SIRT6,"enzyme activity, inhibitor, fluorescence",100 µM,remaining activity,32.5%
Cc1cnc(Nc2ccc(OCCN3CCCC3)cc2)nc1Nc1cccc(S(=O)(=O)NC(C)(C)C)c1,BRD7,"thermal stability, DSF",10 µM,ΔTm,0.22 °C
NC(=O)c1ccc(C(=O)NOCc2ccc(C(F)(F)F)cc2)cc1,SIRT6,"enzyme activity, inhibitor, fluorescence",100 µM,inhibition,87%
Cn1c2c(Cl)c(Cl)ccc2c2cc(N)[nH]c(=O)c21,VRK1,"thermal stability, DSF",10 µM,ΔTm,1.3 °C
Nc1nonc1-n1cc(C(=O)N/N=C/c2cccc([N+](=O)[O-])c2O)nn1,SIRT6,"enzyme activity, inhibitor, fluorescence",100 µM,remaining activity,41.4%
Cn1c2c(Cl)c(Cl)ccc2c2cn[nH]c(=O)c21,"Lymphokine-activated killer T-cell-originated protein kinase (PBK, Homo sapiens, UniProt Q96KB5)","thermal stability, DSF",10 µM,ΔTm,-0.3 °C
Cc1ccc(C(=O)Nc2ccc(CN3CCN(C)CC3)c(C(F)(F)F)c2)cc1C#Cc1cnc2cccnn12,"ALK tyrosine kinase receptor (ALK, Homo sapiens, UniProt Q9UM73, C1156Y)",cell-free assay,23.5 nM,remaining signal,90%
CNC(=O)c1ccc(C(=O)NOCc2ccc(C(F)(F)F)cc2)cc1,SIRT6,"enzyme activity, inhibitor, fluorescence",100 µM,inhibition,35.3%
CCN1CCC2(CC1)NC(=O)c1c(c3ccc(Cl)c(Cl)c3n1C)C2C#N (racemic),VRK1,"thermal stability, DSF",10 µM,ΔTm,-0.4 °C
Nc1nonc1-n1cc(C(=O)N/N=C/c2cccc(O)c2O)nn1,SIRT6,"enzyme activity, inhibitor, fluorescence",100 µM,remaining activity,27.2%
Cc1cc(NC(=O)c2cccc3cc(-c4cccc5[nH]nc(N)c45)ccc23)ccc1F,"Angiopoietin-1 receptor (TEK, Homo sapiens, UniProt Q02763)","enzyme activity, inhibitor",0.1 µM,activity vs control,96%
Cn1c2c(c3ccc(Cl)c(Cl)c31)C(C#N)C1(CCCC1)NC2=O (stereo not shown),VRK1,"thermal stability, DSF",10 µM,ΔTm,0 °C
Nc1nonc1-n1cc(C(=O)N/N=C/c2ccc(C(F)(F)F)cc2[N+](=O)[O-])nn1,SIRT6,"enzyme activity, inhibitor, fluorescence",100 µM,remaining activity,24.9%
Cn1c2c(c3ccccc31)C(C#N)C(C)(C)NC2=O (stereo not shown),VRK1,"thermal stability, DSF",10 µM,ΔTm,-0.1 °C
Cc1cc2c(cc1N1C(=O)c3cccc4c(Cl)ccc(c34)C1=O)n(C)c(=O)n2C,BRD7,"thermal stability, DSF",10 µM,ΔTm,2.3 °C
